Test results taken from ChEMBL document CHEMBL1124367, “Design, synthesis, and testing of potential antisickling agents. 7. Ethacrynic acid analogues” (J Med Chem, 1989).

How the values were obtained:
[1] = Solubility ratio of the sickle cell haemoglobin with compound to sickle cell haemoglobin with out compound at 3 mM; type: ADME; conditions: 3000 µM
How it was run: (§1)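 HbS purified from red cells by DEAE-Sephacel chromatography and held in 150 mM phosphate, pH 7.4. Compound was added as its sodium salt in 0.15 M phosphate, pH 7.4, and incubated with HbS overnight at 4°C. Samples were sealed in EPR tubes and spun at 150000 g for 2.5 h at 35°C.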

[2] = Solubility ratio for sickle cell haemoglobin in presence and absence of compound; type: ADME; how it was run: as §1
[3] = Solubility ratio of the sickle cell haemoglobin with compound to sickle cell haemoglobin with out compound at 7 mM; type: ADME; conditions: 7000 µM; how it was run: as §1
[4] = (§2) Solubility ratio of the sickle cell haemoglobin with compound to sickle cell haemoglobin with out compound at 9 mM; type: ADME; conditions: 9000 µM; how it was run: as §1
[5] = as §2; type: ADME; conditions: 9000 µM; remark: listed apart in the source
How it was run: as §1, with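 “4°C. Sodium dithionite was then added (final 58.88 mM, final HbS about 24 g%).” for “4°C.”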

[6] = Solubility ratio of the sickle cell haemoglobin with compound to sickle cell haemoglobin with out compound at 10 mM; type: ADME; conditions: 10000 µM
How it was run: as §1, with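 “4°C. Sodium dithionite was then added (final 58.88 mM, final HbS about 24 g%).” for “4°C.”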

Canis familiaris [7] = test: Diuretic activity of compound measured in dog urine after intravenous administration of 5 mg/kg
Canis familiaris [8] = test: Diuretic activity of compound measured in dog urine after intravenous injection of 5 mg/kg; type: functional, Canis lupus familiaris
[9] = Solubility ratio of the sickel cell haemoglobin with compound to sickle cell haemoglobin with out compound at 3 mM; type: ADME; conditions: 3000 µM
How it was run: as §1, with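 “4°C. Sodium dithionite was then added (final 58.88 mM, final HbS about 24 g%).” for “4°C.”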

[10] = Solubility ratio of the sickell cell haemoglobin with compound to sickle cell haemoglobin with out compound at 5 mM; type: ADME; conditions: 5000 µM
How it was run: as §1, with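 “4°C. Sodium dithionite was then added (final 58.88 mM, final HbS about 24 g%).” for “4°C.”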

[11] = Solubility ratio of the sickell cell haemoglobin with compound to sickle cell haemoglobin with out compound at 7 mM; type: ADME; conditions: 7000 µM
How it was run: as §1, with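 “4°C. Sodium dithionite was then added (final 58.88 mM, final HbS about 24 g%).” for “4°C.”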

[12] = Solubility ratio of the sickell cell haemoglobin with compound to sickle cell haemoglobin with out compound at 9 mM; type: ADME; conditions: 9000 µM
How it was run: as §1, with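 “4°C. Sodium dithionite was then added (final 58.88 mM, final HbS about 24 g%).” for “4°C.”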

[13] = Solubility ratio of the sickle cell haemoglobin with compound to sickell cell haemoglobin with out compound at 10 mM; type: ADME; conditions: 10000 µM
How it was run: as §1, with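 “4°C. Sodium dithionite was then added (final 58.88 mM, final HbS about 24 g%).” for “4°C.”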

[14] = Solubility ratio of the sickle cell haemoglobin with compound to sickell cell haemoglobin with out compound at 5 mM; type: ADME; conditions: 5000 µM
How it was run: as §1, with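 “4°C. Sodium dithionite was then added (final 58.88 mM, final HbS about 24 g%).” for “4°C.”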

[15] = Solubility ratio of the sickle cell haemoglobin with compound to sickle cell haemoglobin without compound at 5 mM; type: ADME; conditions: 5000 µM
How it was run: as §1, with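 “4°C. Sodium dithionite was then added (final 58.88 mM, final HbS about 24 g%).” for “4°C.”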

Solubility ratio [1] | Solubility ratio [2] | Solubility ratio [3] | Solubility ratio [4] | SMILES | Diuretic activity (Canis familiaris [8]) | also measured
1.08 | 1.127 | 1.147 | 1.202 | C=C(CC)C(=O)c1ccc(OC2(C(=O)O)CCC2)c(Cl)c1Cl | – | –
1.057 | 1.085 | 1.099 | 1.143 | C=C(CCC)C(=O)c1ccc(OC2(C(=O)O)CCC2)c(Cl)c1Cl | – | –
1.052 | 1.1 | 1.106 | – | CC/C(=C/c1ccc(C(=O)O)cc1Cl)[N+](=O)[O-] | – | Solubility ratio [5]: 1.15
– | 1.076 | – | – | O=C(c1cccs1)c1cc2c(c(Cl)c1Cl)OC(C(=O)O)C2 (stereo unspecified) | – | Solubility ratio [6]: 1.08; Diuretic activity (Canis familiaris [7]): 0
– | 1.059 | – | 1.039 | CCC1=C(c2ccc(OCCCC(=O)O)c(Cl)c2Cl)OC(CC)(C(=O)c2ccc(OCCCC(=O)O)c(Cl)c2Cl)CC1 (stereo unspecified) | – | –
1.048 | 1.08 | 1.103 | 1.129 | C=C(CC)C(=O)c1c(Cl)cc(Cl)cc1OCC(=O)O | – | –
1.082 | 1.115 | 1.155 | 1.149 | C=C(CCC)C(=O)c1ccc(OCCCC(=O)O)c(Cl)c1Cl | – | –
– | 0.966 | – | – | CC(C)C(Br)C(=O)c1ccc(OCC(=O)O)c(Cl)c1Cl (stereo unspecified) | 3 | Solubility ratio [6]: 0.983
1.107 | 1.224 | 1.287 | 1.309 | C=C(CC)C(=O)c1ccc(OCCCC(=O)NCC(=O)O)c(Cl)c1Cl | – | –
1.085 | 1.128 | 1.159 | 1.207 | CC/C(=C/c1ccc(OCC(=O)O)c(OC)c1)[N+](=O)[O-] | – | –
– | 1.018 | – | – | CCC(CN(C)C)C(=O)c1ccc(OCC(=O)O)c(Cl)c1Cl.Cl (stereo unspecified) | 4 | Solubility ratio [6]: 1.168
1.038 | 1.076 | 1.075 | 1.099 | C/C(=C/c1ccc(OCC(=O)O)cc1)[N+](=O)[O-] | 1 | –
1.081 | 1.129 | 1.2 | 1.308 | C=C(CC)C(=O)c1ccc(OCCCCC(=O)O)c(Cl)c1Cl | – | –
1.073 | 1.077 | 1.089 | 1.113 | C=C(CC)C(=O)c1ccc(OCCN(CC)CC)c(Cl)c1Cl | – | –
– | 1.086 | 1.125 | 1.164 | C=C(CC)C(=O)c1ccc(OCCCCCC(=O)O)c(Cl)c1Cl | – | Solubility ratio [9]: 1.063
– | 1.01 | – | – | CC1(C2CCCC2)Cc2cc(OCC(=O)O)c(Cl)c(Cl)c2C1=O (stereo unspecified) | – | Solubility ratio [6]: 1.015; Diuretic activity (Canis familiaris [7]): 2

Solubility ratio [1] | Solubility ratio [2] | Solubility ratio [3] | Solubility ratio [4] | SMILES | Diuretic activity (Canis familiaris [8]) | also measured
– | – | – | – | CC(=O)C(=Cc1ccc(OCC(=O)O)c(Cl)c1Cl)C(C)=O | 6 | –
1.112 | – | – | – | C=C(CC)C(=O)c1ccc(OCCC(=O)O)c(Cl)c1Cl | – | Solubility ratio [10]: 1.145; Solubility ratio [11]: 1.188; Solubility ratio [12]: 1.302
– | – | – | – | CCC1=C(c2ccc(OCC(=O)O)c(Cl)c2Cl)OC(CC)(C(=O)c2ccc(OCC(=O)O)c(Cl)c2Cl)CC1 (stereo unspecified) | 0 | Solubility ratio [13]: 0.996; Solubility ratio [14]: 0.993
1.084 | 1.122 | 1.168 | 1.196 | C=C(CC)C(=O)c1ccc(OCCCC(=O)O)c(Cl)c1Cl | – | –
– | 0.961 | – | – | CC1(C2CCCC2)Cc2cc(OCCCC(=O)O)c(Cl)c(Cl)c2C1=O (stereo unspecified) | – | Solubility ratio [6]: 1.006
1.051 | 1.086 | 1.096 | 1.131 | CC/C(=C/c1ccc(OCC(=O)O)c(Cl)c1Cl)[N+](=O)[O-] | – | –
1.017 | 1.033 | 1.062 | 1.078 | C/C=C(\CC)C(=O)c1ccc(OCC(=O)O)c(Cl)c1Cl | 5 | –
1.033 | 1.06 | 1.067 | 1.095 | C=CC(=O)c1ccc(OCC(=O)O)c(Cl)c1Cl | – | –
1.074 | 1.09 | 1.103 | 1.12 | CCC1=Cc2cc(OCC(=O)O)c(Cl)c(Cl)c2C1=O | 5 | –
– | 1.016 | – | – | CCC(SC)C(=O)c1ccc(OCC(=O)O)c(Cl)c1Cl (stereo unspecified) | – | Solubility ratio [6]: 1.073
1.109 | 1.145 | 1.222 | 1.327 | C=C(CC)C(=O)c1ccc(OCC(=O)NCC(=O)O)c(Cl)c1Cl | 3 | –
– | – | – | – | CCC(C)C(=O)c1ccc(OCC(=O)O)c(Cl)c1Cl (stereo unspecified) | 2 | Solubility ratio [15]: 1.061; Solubility ratio [6]: 1.088
– | – | – | – | CCC(C(=O)c1ccc(OCC(=O)O)c(Cl)c1Cl)S(C)(=O)=O (stereo unspecified) | – | Solubility ratio [13]: 1.052; Solubility ratio [14]: 1.029
1.05 | 1.094 | 1.183 | 1.237 | C=C(CC)C(=O)c1ccc(OC(C)(C)C(=O)O)c(Cl)c1Cl | 0 | –
1.07 | 1.125 | 1.151 | 1.184 | C=C(CC)C(=O)c1ccc(OCC(=O)O)c(Cl)c1Cl [ETHACRYNIC ACID] | 6 | –
– | 0.989 | – | – | CC1(c2ccccc2)Cc2cc(OCC(=O)O)c(Cl)c(Cl)c2C1=O (stereo unspecified) [INDACRINONE] | – | Solubility ratio [6]: 1; Diuretic activity (Canis familiaris [7]): 3
